Assay results pooled from the literature.
Lines come from different studies, so protocols differ.
Read-out: cell growth or viability

Compound	cell line	method	time	quantity	result
CC(C)C[C@H](NC(=O)[C@H](CC(C)C)NC(=O)[C@@H]1CCCN1C(=O)[C@H](C)NC(=O)[C@@H](NC(=O)[C@H](C)N)C(C)C)C(=O)N[C@@H](Cc1c[nH]cn1)C(=O)N[C@@H](CO)C(=O)N[C@H](C(=O)O)[C@@H](C)OP(=O)(O)O	HeLa	MTT	72 h	IC50	1.05 µM
Cc1c(Cl)c(=O)oc2cc(OCCCC[Se]C#N)ccc12	HeLa	SRB		GI50	15 µM
O=C1c2ccccc2-c2c3c(cc4ccnc1c24)OCO3	HeLa	MTT	75 h	IC50	15.7 µM
COC(=O)c1cc(C(C)=NNc2nc(-c3ccc(S(=O)(=O)F)cc3)cs2)ccc1O	HSF	MTT	96 h	IC50	40.5 µM
Cc1cc(=O)oc2cc(OCCCC[Se]C#N)ccc12	HeLa	SRB		GI50	0.98 µM
CC[C@H](C)[C@H](NC(=O)[C@@H](N)CCC(=O)O)C(=O)N[C@@H](C)C(=O)N1CCC[C@H]1C(=O)N[C@H](C(=O)N[C@@H](CC(C)C)C(=O)N[C@@H](Cc1c[nH]cn1)C(=O)N[C@@H](CO)C(=O)N[C@H](C(=O)O)[C@@H](C)OP(=O)(O)O)C(C)C	HeLa	MTT	72 h	IC50	0.96 µM
O=[N+]([O-])c1ccc(NCCCCN=C=S)c2nonc12	HDFa	MTT	24 h	IC50	7.6 µM
N.N.[Cl][Pt][Cl]	SU-DHL-6	ATP luminescence	72 h	IC50	7.06 µM
O=[N+]([O-])c1ccc(NCCCCCCN=C=S)c2nonc12	HDFa	MTT	24 h	IC50	5.8 µM
CC(N)C(O)CCCCCCCCCCCCCCC(=O)CCCCCCCC(O)C(C)N (stereo not shown)	HeLa			IC50	24.5 µM
O=C1[O][Pt]2([NH][C@@H]3CCCC[C@H]3[NH]2)[O]C1=O	SNU-449	imaging	72 h	IC50	12.9 µM
COc1cccc2c1C(=O)c1c(O)c3c(c(O)c1C2=O)CC(O)(C(=O)CO)CC3OC1CC(NC(=O)OC2C=CCCCCC2)C(O)C(C)O1 (stereo not shown)	HeLa	CCK-8	72 h	IC50	> 10 µM
COc1c(C)c2c(c(O)c1C/C=C(\C)CCC(=O)O)C(=O)OC2	Hs-578T			IC50	2.51 µM
